Test results taken from ChEMBL document CHEMBL1138563, “Synthesis and in vitro antimicrobial activity of some novel substituted benzimidazole derivatives having potent activity against MRSA” (2009).
≈ marks a conversion by molar mass, not a printed value.

Columns and labels:
Format in all cases: functional
Escherichia coli = assay: Antimicrobial activity against Escherichia coli ATCC 25922 by tube dilution method
Procedure, shortened: (§1)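 Tube dilution MIC determination. Test agents and reference drugs are dissolved as a stock in 50% DMSO–water, then diluted 4-fold with culture medium plus inoculum. The first dilution (12.5% DMSO) is excluded from scoring. The read-out is the minimum inhibitory concentration.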

Candida albicans = assay: Antimicrobial activity against Candida albicans ATCC 10145 by tube dilution method; procedure, shortened: as §1
Bacillus subtilis = assay: Antimicrobial activity against Bacillus subtilis ATCC 6633 by tube dilution method; procedure, shortened: as §1
Staphylococcus aureus [1] = assay: Antimicrobial activity against methicillin-resistant Staphylococcus aureus ATCC […] by tube dilution method
Procedure, shortened: (§2)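 Tube dilution MIC assay. Compounds and standard drugs were dissolved in 50% DMSO–water as stock. The stock was diluted 4-fold with culture medium plus bacterial suspension to give the starting test concentration. That initial tube contained 12.5% DMSO, so no data were taken from it. The MIC was then read across the dilution series.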

Staphylococcus aureus [2] = assay: Antimicrobial activity against methicillin-resistant Staphylococcus aureus isolates by tube dilution method; procedure, shortened: as §2
Staphylococcus aureus [3] = assay: Antimicrobial activity against Staphylococcus aureus ATCC 25923 by tube dilution method; procedure, shortened: as §2

| SMILES | MIC (Escherichia coli) | MIC (Candida albicans) | MIC (Bacillus subtilis) | MIC (Staphylococcus aureus [1]) | MIC (Staphylococcus aureus [2]) | MIC (Staphylococcus aureus [3]) |
| --- | --- | --- | --- | --- | --- | --- |
| Clc1ccc2c(c1)nc(-c1ccc(OCc3ccccc3)cc1)n2C1CCCC1 | 50 µg/mL (≈ 124 µM) | 25 µg/mL (≈ 62 µM) | 50 µg/mL (≈ 124 µM) | 6.25 µg/mL (≈ 15.5 µM) | 6.25 µg/mL (≈ 15.5 µM) | 3.12 µg/mL (≈ 7.74 µM) |
| Clc1ccc(-c2nc3cc(Cl)c(Cl)cc3[nH]2)cc1 | 50 µg/mL (≈ 168 µM) | 12.5 µg/mL (≈ 42 µM) | 50 µg/mL (≈ 168 µM) | 3.12 µg/mL (≈ 10.5 µM) | 3.12 µg/mL (≈ 10.5 µM) | 3.12 µg/mL (≈ 10.5 µM) |
| Clc1cc2nc(Cl)n(C3CCCC3)c2cc1Cl | 50 µg/mL (≈ 173 µM) | 50 µg/mL (≈ 173 µM) | 25 µg/mL (≈ 86.3 µM) | 6.25 µg/mL (≈ 21.6 µM) | 6.25 µg/mL (≈ 21.6 µM) | 3.12 µg/mL (≈ 10.8 µM) |
| CCOc1cc2c(cc1Cl)nc(-c1cccc([N+](=O)[O-])c1)n2C1CCCC1 | 50 µg/mL (≈ 130 µM) | 6.25 µg/mL (≈ 16.2 µM) | 25 µg/mL (≈ 64.8 µM) | 25 µg/mL (≈ 64.8 µM) | 12.5 µg/mL (≈ 32.4 µM) | 50 µg/mL (≈ 130 µM) |
| Clc1cc2nc(-c3ccc4ccccc4c3)n(C3CCCC3)c2cc1Cl | 50 µg/mL (≈ 131 µM) | 12.5 µg/mL (≈ 32.8 µM) | 12.5 µg/mL (≈ 32.8 µM) | 25 µg/mL (≈ 65.6 µM) | 25 µg/mL (≈ 65.6 µM) | 50 µg/mL (≈ 131 µM) |
| CC1(C)S[C@@H]2[C@H](NC(=O)[C@H](N)c3ccccc3)C(=O)N2[C@H]1C(=O)OCOC(=O)[C@@H]1N2C(=O)C[C@H]2S(=O)(=O)C1(C)C [SULTAMICILLIN] |  |  | 0.78 µg/mL (≈ 1.31 µM) | 25 µg/mL (≈ 42 µM) | 25 µg/mL (≈ 42 µM) | 0.39 µg/mL (≈ 0.656 µM) |
| CN(C)c1ccc(-c2nc3cc(Cl)ccc3n2C2CCCC2)cc1 | 50 µg/mL (≈ 147 µM) | 12.5 µg/mL (≈ 36.8 µM) | 25 µg/mL (≈ 73.6 µM) | 25 µg/mL (≈ 73.6 µM) | 25 µg/mL (≈ 73.6 µM) | 12.5 µg/mL (≈ 36.8 µM) |
| Clc1ccc(-c2nc3cc(Cl)ccc3n2C2CCCC2)cc1 | 25 µg/mL (≈ 75.5 µM) | 25 µg/mL (≈ 75.5 µM) | 25 µg/mL (≈ 75.5 µM) | 50 µg/mL (≈ 151 µM) | 50 µg/mL (≈ 151 µM) | 50 µg/mL (≈ 151 µM) |
| CC(=O)Oc1ccc(-c2nc3cc(Cl)ccc3n2C2CCCC2)cc1 | 50 µg/mL (≈ 141 µM) | 50 µg/mL (≈ 141 µM) | 50 µg/mL (≈ 141 µM) | 50 µg/mL (≈ 141 µM) | 50 µg/mL (≈ 141 µM) | 50 µg/mL (≈ 141 µM) |
| Nc1nc2cc(Cl)c(Cl)cc2n1C1CCCC1 | 50 µg/mL (≈ 185 µM) | 6.25 µg/mL (≈ 23.1 µM) | 6.25 µg/mL (≈ 23.1 µM) | 6.25 µg/mL (≈ 23.1 µM) | 6.25 µg/mL (≈ 23.1 µM) | 3.12 µg/mL (≈ 11.5 µM) |
| CC1(C)S[C@@H]2[C@H](NC(=O)[C@H](N)c3ccccc3)C(=O)N2[C@H]1C(=O)O [AMPICILLIN] |  |  |  | 50 µg/mL (≈ 143 µM) | 50 µg/mL (≈ 143 µM) | 0.78 µg/mL (≈ 2.23 µM) |
| CC(C)(C)c1ccc(-c2nc3cc(Cl)c(Cl)cc3[nH]2)cc1 | 50 µg/mL (≈ 157 µM) | 12.5 µg/mL (≈ 39.2 µM) | 6.25 µg/mL (≈ 19.6 µM) | 3.12 µg/mL (≈ 9.77 µM) | 3.12 µg/mL (≈ 9.77 µM) | 3.12 µg/mL (≈ 9.77 µM) |
| Fc1ccc(-c2nc3cc(Cl)c(Cl)cc3[nH]2)cc1 | 50 µg/mL (≈ 178 µM) | 6.25 µg/mL (≈ 22.2 µM) | 6.25 µg/mL (≈ 22.2 µM) | 3.12 µg/mL (≈ 11.1 µM) | 3.12 µg/mL (≈ 11.1 µM) | 3.12 µg/mL (≈ 11.1 µM) |
| CC(C)(C)c1ccc(-c2nc3cc(Cl)c(Cl)cc3n2C2CCCC2)cc1 | 50 µg/mL (≈ 129 µM) | 25 µg/mL (≈ 64.5 µM) | 25 µg/mL (≈ 64.5 µM) | 25 µg/mL (≈ 64.5 µM) | 25 µg/mL (≈ 64.5 µM) | 6.25 µg/mL (≈ 16.1 µM) |
| N#Cc1ccc(-c2nc3cc(Cl)ccc3n2C2CCCC2)cc1 | 50 µg/mL (≈ 155 µM) | 6.25 µg/mL (≈ 19.4 µM) | 50 µg/mL (≈ 155 µM) | ≥ 50 µg/mL | ≥ 50 µg/mL | 50 µg/mL (≈ 155 µM) |
| Clc1ccc2c(c1)ncn2C1CCCC1 | ≥ 50 µg/mL | 50 µg/mL (≈ 227 µM) | 50 µg/mL (≈ 227 µM) | 50 µg/mL (≈ 227 µM) | 50 µg/mL (≈ 227 µM) | 50 µg/mL (≈ 227 µM) |
| CC(=O)Oc1ccc(-c2nc3cc(Cl)c(Cl)cc3n2C2CCCC2)cc1 | 25 µg/mL (≈ 64.2 µM) | 12.5 µg/mL (≈ 32.1 µM) | 25 µg/mL (≈ 64.2 µM) | 50 µg/mL (≈ 128 µM) | 50 µg/mL (≈ 128 µM) | 50 µg/mL (≈ 128 µM) |
| Clc1ccc2c(c1)nc(-c1ccc3ccccc3c1)n2C1CCCC1 | 50 µg/mL (≈ 144 µM) | 6.25 µg/mL (≈ 18 µM) | 25 µg/mL (≈ 72.1 µM) | 25 µg/mL (≈ 72.1 µM) | 25 µg/mL (≈ 72.1 µM) | 25 µg/mL (≈ 72.1 µM) |

| SMILES | MIC (Escherichia coli) | MIC (Candida albicans) | MIC (Bacillus subtilis) | MIC (Staphylococcus aureus [1]) | MIC (Staphylococcus aureus [2]) | MIC (Staphylococcus aureus [3]) |
| --- | --- | --- | --- | --- | --- | --- |
| COc1ccc(-c2nc3cc(Cl)ccc3n2C2CCCC2)cc1 | 25 µg/mL (≈ 76.5 µM) | 12.5 µg/mL (≈ 38.2 µM) | 25 µg/mL (≈ 76.5 µM) | 50 µg/mL (≈ 153 µM) | 50 µg/mL (≈ 153 µM) | 50 µg/mL (≈ 153 µM) |
| CC(C)Nc1nc2cc(Cl)c(Cl)cc2n1C1CCCC1 | 50 µg/mL (≈ 160 µM) | 50 µg/mL (≈ 160 µM) | 50 µg/mL (≈ 160 µM) | 50 µg/mL (≈ 160 µM) | 50 µg/mL (≈ 160 µM) | 50 µg/mL (≈ 160 µM) |
| Clc1cc2ncn(C3CCCC3)c2cc1Cl | 50 µg/mL (≈ 196 µM) | 12.5 µg/mL (≈ 49 µM) | 12.5 µg/mL (≈ 49 µM) | 6.25 µg/mL (≈ 24.5 µM) | 6.25 µg/mL (≈ 24.5 µM) | 6.25 µg/mL (≈ 24.5 µM) |
| O=C(O)c1cn(C2CC2)c2cc(N3CCNCC3)c(F)cc2c1=O [CIPROFLOXACIN] |  |  | 0.09 µg/mL (≈ 0.272 µM) |  | 12.5 µg/mL (≈ 37.7 µM) | 0.78 µg/mL (≈ 2.35 µM) |
| O=[N+]([O-])c1cccc(-c2nc3cc(Cl)ccc3n2C2CCCC2)c1 | 50 µg/mL (≈ 146 µM) | 12.5 µg/mL (≈ 36.6 µM) | 25 µg/mL (≈ 73.1 µM) | 50 µg/mL (≈ 146 µM) | 50 µg/mL (≈ 146 µM) | 50 µg/mL (≈ 146 µM) |
| Fc1ccc(-c2nc3cc(Cl)c(Cl)cc3n2C2CCCC2)cc1 | 25 µg/mL (≈ 71.6 µM) | 25 µg/mL (≈ 71.6 µM) | 50 µg/mL (≈ 143 µM) | 50 µg/mL (≈ 143 µM) | 50 µg/mL (≈ 143 µM) | 25 µg/mL (≈ 71.6 µM) |
| Clc1cc2nc(-c3ccc4ccccc4c3)[nH]c2cc1Cl | 50 µg/mL (≈ 160 µM) | 25 µg/mL (≈ 79.8 µM) | 25 µg/mL (≈ 79.8 µM) | 50 µg/mL (≈ 160 µM) | 50 µg/mL (≈ 160 µM) | 50 µg/mL (≈ 160 µM) |
| Clc1ccc(-c2nc3cc(Cl)c(Cl)cc3n2C2CCCC2)cc1 | 50 µg/mL (≈ 137 µM) | 12.5 µg/mL (≈ 34.2 µM) | 25 µg/mL (≈ 68.4 µM) | 50 µg/mL (≈ 137 µM) | 50 µg/mL (≈ 137 µM) | 50 µg/mL (≈ 137 µM) |
| OC(Cn1cncn1)(Cn1cncn1)c1ccc(F)cc1F [FLUCONAZOLE] |  | 1.56 µg/mL (≈ 5.09 µM) |  |  |  |  |
| CCOc1cc2c(cc1Cl)nc(-c1ccc(Cl)cc1)n2C1CCCC1 | 50 µg/mL (≈ 133 µM) | 25 µg/mL (≈ 66.6 µM) | 25 µg/mL (≈ 66.6 µM) | 50 µg/mL (≈ 133 µM) | 50 µg/mL (≈ 133 µM) | 50 µg/mL (≈ 133 µM) |
| CCOc1cc2c(cc1Cl)nc(-c1ccc(OC(C)=O)cc1)n2C1CCCC1 | 50 µg/mL (≈ 125 µM) | 6.25 µg/mL (≈ 15.7 µM) | 25 µg/mL (≈ 62.7 µM) | 50 µg/mL (≈ 125 µM) | 50 µg/mL (≈ 125 µM) | 50 µg/mL (≈ 125 µM) |
| CCOc1cc2c(cc1Cl)nc(-c1ccc(F)cc1)n2C1CCCC1 | 50 µg/mL (≈ 139 µM) | 50 µg/mL (≈ 139 µM) | 25 µg/mL (≈ 69.7 µM) | 6.25 µg/mL (≈ 17.4 µM) | 6.25 µg/mL (≈ 17.4 µM) | 6.25 µg/mL (≈ 17.4 µM) |
| Fc1ccc(-c2nc3cc(Cl)ccc3n2C2CCCC2)cc1 | 25 µg/mL (≈ 79.4 µM) | 12.5 µg/mL (≈ 39.7 µM) | 12.5 µg/mL (≈ 39.7 µM) | 25 µg/mL (≈ 79.4 µM) | 25 µg/mL (≈ 79.4 µM) | 25 µg/mL (≈ 79.4 µM) |
| COc1ccc(-c2nc3cc(Cl)c(Cl)cc3n2C2CCCC2)cc1 | 50 µg/mL (≈ 138 µM) | 6.25 µg/mL (≈ 17.3 µM) | 50 µg/mL (≈ 138 µM) | 25 µg/mL (≈ 69.2 µM) | 25 µg/mL (≈ 69.2 µM) | 25 µg/mL (≈ 69.2 µM) |
| Nc1nc2cc(Cl)ccc2n1C1CCCC1 | 50 µg/mL (≈ 212 µM) | 25 µg/mL (≈ 106 µM) | 25 µg/mL (≈ 106 µM) | 50 µg/mL (≈ 212 µM) | 50 µg/mL (≈ 212 µM) | 25 µg/mL (≈ 106 µM) |
| CC(C)(C)c1ccc(-c2nc3cc(Cl)ccc3n2C2CCCC2)cc1 | 25 µg/mL (≈ 70.8 µM) | 12.5 µg/mL (≈ 35.4 µM) | 50 µg/mL (≈ 142 µM) | 12.5 µg/mL (≈ 35.4 µM) | 6.25 µg/mL (≈ 17.7 µM) | 50 µg/mL (≈ 142 µM) |
| Clc1cc2nc(Br)n(C3CCCC3)c2cc1Cl | 50 µg/mL (≈ 150 µM) | 25 µg/mL (≈ 74.8 µM) | 25 µg/mL (≈ 74.8 µM) | 6.25 µg/mL (≈ 18.7 µM) | 6.25 µg/mL (≈ 18.7 µM) | 3.12 µg/mL (≈ 9.34 µM) |
